The nature of data set [1]: melting temperature; fluorescence melt of hairpins on a sequencing array, two-state fit, raised by 9.35 °C to match UV melts. The settings on record: sodium 0.088 M. Summed up: (§1)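 Bootstrapped two-state fits yielded melting temperature and folding enthalpy for library hairpins. Cy3 fluorescence, with annealed Cy3 and quencher oligos, was imaged on a sequenced MiSeq flow cell in 50 mM Na-HEPES pH 8.0, 25 mM NaCl in 2.5 °C steps up to 60 °C, and normalised to pre-quench Cy3 and to control constructs. Four replicates were combined by inverse variance, and fitted temperatures were raised by 9.35 °C to match UV melts.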

Data set [2] is described as follows: folding enthalpy; higher = less favourable; fluorescence melt of hairpins on a sequencing array, two-state fit. The settings on record: sodium 0.088 M. The essentials: as §1

Our source for the Tm and folding enthalpy values is the array DNA melting data of Ke et al. (doi:10.1101/2024.01.08.574731).

As to GGCCCCTCGAAAGAGGCC (((..(((....)))))), the Tm in data set [1] is 43.8 °C. In addition, the folding enthalpy in data set [2] is -15.6 kcal/mol.

GGCCCGACGAAAGTCGCC (((..(((....)))))): the Tm in data set [1] was found to be 35.2 °C. For the same sequence, the folding enthalpy in data set [2] was -8.24 kcal/mol.

Take GGCCCGGGAAACCGGGTC (.(((((....))))).): the Tm in data set [1] was 67.3 °C. Moreover, in data set [2], the folding enthalpy is -28.9 kcal/mol.

With GGCCCTCCGAAAGGAGCC (((..(((....)))))), the Tm in data set [1] was 38.4 °C. Also, in data set [2], the folding enthalpy is -10.6 kcal/mol.

GGCCCTGGAAACAGAGCC (((.(((....))).))): in data set [1], the Tm was 48.7 °C. Besides, the folding enthalpy in data set [2] is -41.2 kcal/mol.

In the case of GGCCCTGGAAACAGGGTC (.(((((....))))).), the Tm in data set [1] turned out to be 58.9 °C. Moreover, the folding enthalpy in data set [2] was -36 kcal/mol.

In the case of GGCCCTGGAAACGGGGCC (((((.(....).))))), the Tm in data set [1] was 67.5 °C. Moreover, the folding enthalpy in data set [2] is -31.4 kcal/mol.

Turning to GGCCGACGAAAGTCTGCC (((.(((....))).))), the Tm in data set [1] is 56.2 °C. Further, the folding enthalpy in data set [2] was -51.3 kcal/mol.

Consider GGCCGAGGAAACCCGACC ((.((.(....).)).)), for which the Tm in data set [1] was 34 °C. Further, the folding enthalpy in data set [2] is -24.9 kcal/mol.

Regarding GGCCGATCGAAAGATGCC (((..(((....)))))), the Tm in data set [1] stood at 38.9 °C. Further, the folding enthalpy in data set [2] was -25.1 kcal/mol.

As to GGCCGCGAAAGCGCTGCC ((((((....)))..))), the Tm in data set [1] was determined as 56.5 °C. In addition, the folding enthalpy in data set [2] is -18.6 kcal/mol.

As to GGCCGCGAAAGCGGAGCC ((((((....)))..))), the Tm in data set [1] came out at 53.9 °C. Besides, the folding enthalpy in data set [2] is -13.4 kcal/mol.

In the case of GGCCGCGAAAGCGTTGCC ((((((....)))..))), the Tm in data set [1] came out at 56 °C. Also, in data set [2], the folding enthalpy was -16.8 kcal/mol.

GGCCGCGGAAACGCGACC ((.((((....)))).)): the Tm in data set [1] turned out to be 63.3 °C. In data set [2], the folding enthalpy was -19.7 kcal/mol.

Take GGCCGGACGAAAGTCGCC (((..(((....)))))): the Tm in data set [1] amounted to 50 °C. Further, in data set [2], the folding enthalpy was -21.5 kcal/mol.

Turning to GGCCGGGGAAACCCGGTC (.(((((....))))).), the Tm in data set [1] came to 67.9 °C. Further, in data set [2], the folding enthalpy is -24.6 kcal/mol.

Turning to GGCCGTCGAAAGACGCC (((.(((....)))))), the Tm in data set [1] was determined as 62.8 °C. Also, the folding enthalpy in data set [2] is -17.2 kcal/mol.

For GGCCGTGGAAACATGGCC ((((.((....)).)))), in data set [1], the Tm came to 61.8 °C. The folding enthalpy in data set [2] was -44.6 kcal/mol.

Turning to GGCCGTGGAAACGCGGTC (.(((.(....).))).), the Tm in data set [1] came out at 52.5 °C. Besides, in data set [2], the folding enthalpy is -30.3 kcal/mol.

Turning to GGCCGTGGAAACGTGGCC ((((..(....)..)))), in data set [1], the Tm turned out to be 55.5 °C. The folding enthalpy in data set [2] was -39.9 kcal/mol.

Take GGCCGTTCGAAAGAAGCC (((..(((....)))))): the Tm in data set [1] came to 27.6 °C. Besides, the folding enthalpy in data set [2] was -13.8 kcal/mol.

In the case of GGCCTAGCGAAAGCTGCC (((..(((....)))))), the Tm in data set [1] came out at 47.1 °C. For the same sequence, in data set [2], the folding enthalpy was -20.4 kcal/mol.

As to GGCCTCCGAAAGGACGCC (((.(((....))).))), in data set [1], the Tm is 53.6 °C. Moreover, the folding enthalpy in data set [2] was -37.2 kcal/mol.

Consider GGCCTCGAAAGAGAAGCC ((((((....)))..))), for which the Tm in data set [1] stood at 47.9 °C. The folding enthalpy in data set [2] was -26 kcal/mol.

Regarding GGCCTCGAAAGAGCGCC ((((((....))).))), the Tm in data set [1] worked out at 56.7 °C. Further, the folding enthalpy in data set [2] was -21.8 kcal/mol.

Regarding GGCCTCGAAAGAGCGGCC ((((((....)))..))), the Tm in data set [1] came to 51.8 °C. Also, the folding enthalpy in data set [2] is -29.1 kcal/mol.

GGCCTCGAAAGAGCTGCC ((((((....)))..))): in data set [1], the Tm came out at 45 °C. For the same sequence, the folding enthalpy in data set [2] was -24 kcal/mol.

Turning to GGCCTCGAAAGAGGTGCC ((((((....)))..))), in data set [1], the Tm is 47.6 °C. Moreover, in data set [2], the folding enthalpy is -13.2 kcal/mol.

GGCCTCGAAAGAGTGCC ((((((....))).))): in data set [1], the Tm is 58.2 °C. For the same sequence, the folding enthalpy in data set [2] is -37.7 kcal/mol.

As for GGCCTCGGAAACGAGACC ((.((((....)))).)), the Tm in data set [1] is 52.2 °C. Also, in data set [2], the folding enthalpy was -31.3 kcal/mol.

Turning to GGCCTGCGAAAGCAAGCC (((.(((....))).))), the Tm in data set [1] is 58.5 °C. Besides, the folding enthalpy in data set [2] was -30.1 kcal/mol.

Regarding GGCCTGGGAAACCAAGCC (((.(((....))).))), the Tm in data set [1] turned out to be 45.4 °C. Moreover, the folding enthalpy in data set [2] was -30.1 kcal/mol.

Take GGCCTGTCGAAAGACGCC (((..(((....)))))): in data set [1], the Tm is 45.2 °C. Further, in data set [2], the folding enthalpy is -18.8 kcal/mol.

On to GGCCTTCGAAAGAAAGCC (((.(((....))).))), for which the Tm in data set [1] came out at 45.7 °C. The folding enthalpy in data set [2] was -31 kcal/mol.

For the sequence GGCCTTCGAAAGAATGCC (((.(((....))).))), the Tm in data set [1] is 48.3 °C. Besides, in data set [2], the folding enthalpy is -33.1 kcal/mol.

As for GGCCTTGAAAAAGGCC ((((((....)))))), the Tm in data set [1] stood at 68.4 °C. Further, the folding enthalpy in data set [2] was -39.9 kcal/mol.

As for GGCCTTGGAAACAGGGCC ((((.((....)).)))), in data set [1], the Tm is 57.1 °C. Further, the folding enthalpy in data set [2] was -46 kcal/mol.

For the sequence GGCCTTGGAAACGAGGCC (((((.(....).))))), the Tm in data set [1] turned out to be 59.4 °C. Moreover, the folding enthalpy in data set [2] was -50.7 kcal/mol.

Take GGCGAAACGAAAGTTGCC (((..(((....)))))): the Tm in data set [1] stood at 49.5 °C. For the same sequence, in data set [2], the folding enthalpy is -25.5 kcal/mol.

Regarding GGCGACGAAAGTCCCGCC ((((((....)))..))), the Tm in data set [1] was 54.8 °C. For the same sequence, the folding enthalpy in data set [2] was -19.5 kcal/mol.

For the sequence GGCGACGAAAGTCTGGCC ((((((....)))..))), the Tm in data set [1] was 53.7 °C. Moreover, in data set [2], the folding enthalpy is -23.3 kcal/mol.

Regarding GGCGACGAAAGTCTTGCC ((((((....)))..))), in data set [1], the Tm came to 48.9 °C. The folding enthalpy in data set [2] was -19.3 kcal/mol.

As to GGCGACGGAAACGTCGTC (.(((((....))))).), in data set [1], the Tm turned out to be 67.9 °C. Moreover, the folding enthalpy in data set [2] is -26.5 kcal/mol.

With GGCGAGCGAAAGCTGGCC (((.(((....))).))), the Tm in data set [1] came to 68 °C. Besides, in data set [2], the folding enthalpy is -34.6 kcal/mol.

Take GGCGATACGAAAGTAGCC (((..(((....)))))): the Tm in data set [1] came out at 49.5 °C. In data set [2], the folding enthalpy was -23.3 kcal/mol.

As for GGCGATCGAAAGATGCC (((.(((....)))))), the Tm in data set [1] stood at 55 °C. Further, the folding enthalpy in data set [2] was -37.8 kcal/mol.

As for GGCGATGGAAACATCGTC (.(((((....))))).), in data set [1], the Tm was determined as 56.5 °C. In data set [2], the folding enthalpy is -45.8 kcal/mol.

Take GGCGCAGCGAAAGCTGCC (((..(((....)))))): the Tm in data set [1] was found to be 52.6 °C. In data set [2], the folding enthalpy was -6.91 kcal/mol.

GGCGCAGGAAACCGCACC ((.((.(....).)).)): the Tm in data set [1] is 39 °C. For the same sequence, the folding enthalpy in data set [2] was -27.5 kcal/mol.

On to GGCGCCCCGAAAGGGGCC (((..(((....)))))), for which the Tm in data set [1] stood at 58.6 °C. The folding enthalpy in data set [2] was -7.09 kcal/mol.

For the sequence GGCGCCGAAAGGCAAGCC ((((((....)))..))), the Tm in data set [1] amounted to 63.8 °C. Moreover, the folding enthalpy in data set [2] was -21.7 kcal/mol.

With GGCGCCGAAAGGCCGGCC ((((((....)))..))), the Tm in data set [1] turned out to be 58.7 °C. In addition, the folding enthalpy in data set [2] was -17.2 kcal/mol.

On to GGCGCCGAAAGGCGGGCC ((((((....)))..))), for which, in data set [1], the Tm is 60.4 °C. For the same sequence, the folding enthalpy in data set [2] is -9.79 kcal/mol.

As for GGCGCGGGAAACCGCACC ((.((((....)))).)), the Tm in data set [1] was 61.7 °C. Further, the folding enthalpy in data set [2] was -22.4 kcal/mol.
